According to ChEMBL document CHEMBL1649387, “Synthesis and evaluation of quinonoid compounds against tumor cell lines” (Eur J Med Chem, 2011):
Calls of active or inactive are those of the source. The calls are words filed in the database; no cut-off is given here.

Tests used:
HL-60 [1] = experiment: Induction of apoptosis in human HL60 cells assessed as apoptotic nuclei at 5 uM after 24 hrs by acridine orange/ethidium bromide staining based fluorescence microscopy in presence of 1-bromoheptane; type: functional
Summary of the method: (§1)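 Cells exposed 24 h, with or without 24 h pretreatment with 1-bromoheptane. Cell suspension mixed with acridine orange/ethidium bromide (each 100 in PBS) and spread on slide. 300 cells counted per point by fluorescence microscopy to give % apoptotic cells. Mean ± S.E.M. of three experiments.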

MDA-MB-435 [2] = experiment: Induction of apoptosis in human MDA-MB-435 cells assessed as apoptotic nuclei at 5 uM after 24 hrs by acridine orange/ethidium bromide staining based fluorescence microscopy; type: functional; summary of the method: as §1
HCT-8 [3] = experiment: Induction of apoptosis in human HCT8 cells assessed as apoptotic nuclei at 5 uM after 24 hrs by acridine orange/ethidium bromide staining based fluorescence microscopy; type: functional; summary of the method: as §1
HL-60 [4] = experiment: Cytotoxicity against human HL60 cells after 72 hrs by MTT assay; type: functional, cell-based; conditions: HL-60, 72 h
HCT-8 [5] = experiment: Cytotoxicity against human HCT8 cells after 72 hrs by MTT assay; type: functional, cell-based; conditions: HCT-8, 72 h
HCT-8 [6] = experiment: Induction of apoptosis in human HCT8 cells assessed as apoptotic nuclei at 5 uM after 24 hrs by acridine orange/ethidium bromide staining based fluorescence microscopy in presence of 1-bromoheptane; type: functional; summary of the method: as §1
PBMC = experiment: Cytotoxicity against human PBMC cells after 72 hrs by Alamar Blue assay; type: cell-based
MDA-MB-435 [7] = experiment: Induction of apoptosis in human MDA-MB-435 cells assessed as apoptotic nuclei at 5 uM after 24 hrs by acridine orange/ethidium bromide staining based fluorescence microscopy in presence of 1-bromoheptane; type: functional; summary of the method: as §1
SF-295 [8] = experiment: Induction of apoptosis in human SF295 cells assessed as apoptotic nuclei at 5 uM after 24 hrs by acridine orange/ethidium bromide staining based fluorescence microscopy in presence of 1-bromoheptane; type: functional; summary of the method: as §1
SF-295 [9] = experiment: Cytotoxicity against human SF295 cells after 72 hrs by MTT assay; type: functional, cell-based; conditions: SF-295, 72 h
SF-295 [10] = experiment: Induction of apoptosis in human SF295 cells assessed as apoptotic nuclei at 5 uM after 24 hrs by acridine orange/ethidium bromide staining based fluorescence microscopy; type: functional; summary of the method: as §1
MDA-MB-435 [11] = experiment: Cytotoxicity against human MDA-MB-435 cells after 72 hrs by MTT assay; type: functional, cell-based; conditions: MDA-MB-435, 72 h
HL-60 [12] = experiment: Induction of apoptosis in human HL60 cells assessed as apoptotic nuclei at 5 uM after 24 hrs by acridine orange/ethidium bromide staining based fluorescence microscopy; type: functional; summary of the method: as §1
SF-295 [13] = experiment: DNA damage index, DNA damage in human SF295 cells to DNA damage in human HL60 cells with FPG/ENDO3 DNA repair enzymes; type: functional
Summary of the method: (§2)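 Cells treated 12 h, then alkaline comet slides washed in enzyme buffer (40 mM HEPES, 100 mM KCl, 0.5 mM Na2EDTA, 0.2 mg/mL BSA, pH 8.0). Slides then incubated with FPG (30 min, 37 °C) or ENDOIII (45 min, 37 °C). Enzyme-sensitive sites = total breaks minus buffer-only breaks. 100 cells scored per group. NAC pretreatment 5 mM. Mean ± S.E.M. of three experiments.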

HCT-8 [14] = experiment: DNA damage index, DNA damage in human HCT8 cells to DNA damage in human HL60 cells with FPG/ENDO3 DNA repair enzymes in presence of […]; type: functional; summary of the method: as §2
HL-60 [15] = experiment: DNA damage index, DNA damage in human HL60 cells to DNA damage in human HL60 cells with FPG/ENDO3 DNA repair enzymes; type: functional; summary of the method: as §2
HCT-8 [16] = experiment: Induction of lipid peroxidation in human HCT8 cells assessed as increase in TBARS formation at 5 uM after 24 hrs in presence of […]; type: functional, cell-based
Summary of the method: (§3)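 Cells treated 24 h, with or without 24 h pretreatment with 5 mM NAC. Cells lysed with Tris-HCl (15 mM, 1 h) and heated with TCA/HCl/thiobarbituric acid for 15 min at 100 °C, then centrifuged. TBARS read at 532 nm against hydrolyzed 1,1,3,3-tetramethoxypropane standard and normalized to protein.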

SF-295 [17] = experiment: DNA damage index, DNA damage in human SF295 cells to DNA damage in human HL60 cells with FPG/ENDO3 DNA repair enzymes in presence of […]; type: functional; summary of the method: as §2
HL-60 [18] = experiment: Induction of lipid peroxidation in human HL60 cells assessed as increase in TBARS formation at 5 uM after 24 hrs in presence of […]; type: functional, cell-based; summary of the method: as §3
SF-295 [19] = experiment: Induction of lipid peroxidation in human SF295 cells assessed as increase in TBARS formation at 5 uM after 24 hrs in presence of […]; type: functional, cell-based; summary of the method: as §3
MDA-MB-435 [20] = experiment: Induction of lipid peroxidation in human MDA-MB-435 cells assessed as increase in TBARS formation at 5 uM after 24 hrs; type: functional, cell-based; summary of the method: as §3
HL-60 [21] = experiment: Induction of lipid peroxidation in human HL60 cells assessed as increase in TBARS formation at 5 uM after 24 hrs; type: functional, cell-based; summary of the method: as §3
MDA-MB-435 [22] = experiment: Induction of lipid peroxidation in human MDA-MB-435 cells assessed as increase in TBARS formation at 5 uM after 24 hrs in presence of […]; type: functional, cell-based; summary of the method: as §3
MDA-MB-435 [23] = experiment: DNA damage index, DNA damage in human MDA-MB-435 cells to DNA damage in human HL60 cells with FPG/ENDO3 DNA repair enzymes; type: functional; summary of the method: as §2
HCT-8 [24] = experiment: Induction of lipid peroxidation in human HCT8 cells assessed as increase in TBARS formation at 5 uM after 24 hrs; type: functional, cell-based; summary of the method: as §3
MDA-MB-435 [25] = experiment: DNA damage index, DNA damage in human MDA-MB-435 cells to DNA damage in human HL60 cells with FPG/ENDO3 DNA repair enzymes in presence of […]; type: functional; summary of the method: as §2
SF-295 [26] = experiment: Induction of lipid peroxidation in human SF295 cells assessed as increase in TBARS formation at 5 uM after 24 hrs; type: functional, cell-based; summary of the method: as §3
HCT-8 [27] = experiment: DNA damage index, DNA damage in human HCT8 cells to DNA damage in human HL60 cells with FPG/ENDO3 DNA repair enzymes; type: functional; summary of the method: as §2
HL-60 [28] = experiment: DNA damage index, DNA damage in human HL60 cells to DNA damage in human HL60 cells with FPG/ENDO3 DNA repair enzymes in presence of […]; type: functional; summary of the method: as §2

SMILES | Activity (HL-60 [1]) [%] | Activity (MDA-MB-435 [2]) [%] | Activity (HCT-8 [3]) [%] | IC50 (HL-60 [4]) [µM] | IC50 (HCT-8 [5]) [µM] | Activity (HCT-8 [6]) [%] | IC50 (PBMC) [µM] | Activity (MDA-MB-435 [7]) [%] | Activity (SF-295 [8]) [%] | IC50 (SF-295 [9]) [µM] | Activity (SF-295 [10]) [%] | IC50 (MDA-MB-435 [11]) [µM] | Activity (HL-60 [12]) [%] | other results
CC(C)CCC1=C(OC2(CCC(C)C)C(=O)C(=O)C3=C(CCCC3)C2=O)C(=O)C2=C(CCCC2)C1=O (stereo unspecified) | 10.62 | 8.38 | 5.85 | > 10.1 | > 10.1 | 10.33 | > 10.1 | 13.72 | 12.06 | > 10.1 | 8.33 | > 10.1 | 10.21 | 
O=C1c2ccccc2C(=O)c2c1ccc1nc(-c3ccc(O)cc3)[nH]c21 | 14.26 | 9.56 | 8.51 | > 14.7 | > 14.7 | 11.16 | > 14.7 | 13.07 | 10.18 | > 14.7 | 5.93 | > 14.7 | 10.7 | 
CC1(C)CCC2=C(O1)c1ccccc1C(=O)C2=O [LAPACHONE] |  |  |  |  |  |  | > 20.6 |  |  |  |  |  |  | Ratio (SF-295 [13]): 58.75; Ratio (HCT-8 [14]): 11.41; Ratio (HL-60 [15]): 61.36; Activity (HCT-8 [16]): inactive; Ratio (SF-295 [17]): 8.72; Activity (HL-60 [18]): inactive; Activity (SF-295 [19]): inactive; Activity (MDA-MB-435 [20]): Active; Activity (HL-60 [21]): Active; Activity (MDA-MB-435 [22]): inactive; Ratio (MDA-MB-435 [23]): 83.17; Activity (HCT-8 [24]): Active; Ratio (MDA-MB-435 [25]): 5.16; Activity (SF-295 [26]): Active; Ratio (HCT-8 [27]): 72.41; Ratio (HL-60 [28]): 8.33
O=C1c2ccccc2C(=O)c2c1ccc1nc(-c3ccccc3O)[nH]c21 | 12.59 | 7.39 | 6.48 | > 14.7 | 3.64 | 4.19 | > 14.7 | 10.04 | 9.91 | 3.87 | 11.73 | > 14.7 | 8.21 | 
